Reference: ChEMBL document CHEMBL1129428 (J Med Chem, 1996)

Tests used:
Rattus norvegicus [1] = experiment: Compound was tested for anticonvulsant activity after Oral Administration into Rats by using MES screen test after 4h,dose 30 mg/kg; number of rats out of four which were protected; type: functional
Outline: (§1)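 Rats received the compound orally. […] Rats were tested in the MES screen at 0.25, 0.5, 1, 2 and 4 h. Each value is the number of rats protected out of 4. The test followed NINDS procedures.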

Mus musculus [2] = experiment: Toxicity after intraperitoneal injection into mice by using toxicity screen test after 0.5 hr; type: organism-based; conditions: in vivo, ip
Outline: (§2)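 Mice injected intraperitoneally at 30, 100 and 300 mg/kg and examined 0.5 and 4 h afterwards. Each entry is the minimum dose giving activity (MES protection, scPTZ protection, or rotorod failure for neurotoxicity) in half or more of the mice. Activity is called absent if nothing occurs at 300 mg/kg.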

[3] = Protection index = TD50/ED50; type: ADME; conditions: read-out: PI
Rattus norvegicus [4] = experiment: Compound was tested for anticonvulsant activity after Oral Administration into Rats by using MES screen test after 0.25h,dose 30 mg/kg; number of rats out of four which were protected; type: functional; outline: as §1
Mus musculus [5] = experiment: Anticonvulsant activity after intraperitoneal injection into mice by using MES screen test after 0.5 hr; type: functional
Rattus norvegicus [6] = experiment: Compound was tested for anticonvulsant activity after Oral Administration into Rats by using MES screen test after 0.5h,dose 30 mg/kg; number of rats out of four which were protected; type: functional; outline: as §1
Mus musculus [7] = experiment: Anticonvulsant activity after intraperitoneal injection into mice measured in a maximal electroshock scree (MES) screen; type: functional
Mus musculus [8] = experiment: Compound was tested for toxicity after intraperitoneal injection into mice by using toxicity screen test after 4 hr; type: organism-based; conditions: in vivo, ip; outline: as §2
Rattus norvegicus [9] = experiment: Compound was tested for anticonvulsant activity after Oral Administration into Rats by using MES screen test after 2h,dose 30 mg/kg; number of rats out of four which were protected; type: functional; outline: as §1
[10] = Protection index = TD50/ED50 (MES); conditions: mouse, in vivo; read-out: PI
Mus musculus [11] = experiment: Anticonvulsant activity after intraperitoneal injection into mice by using MES screen test after 0.25 hr; type: functional
Mus musculus [12] = experiment: Compound was tested for anticonvulsant activity after intraperitoneal injection into mice by using scPTZ screen test after 0.25 hr; type: functional; conditions: ip
Outline: (§3)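 Quantitative intraperitoneal mouse testing in the MES, scPTZ or rotorod neurotoxicity screens at the peak time given for each compound (0.25–2 h). ED50 or TD50 reported in mg/kg with 95% CI and slope (SE).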

[13] = Compound was tested for toxicity after intraperitoneal injection into mice by using neurotoxicity screen test after 1 hr; type: organism-based; conditions: mouse, in vivo, ip; outline: as §3
Rattus norvegicus [14] = experiment: Compound was tested for anticonvulsant activity after Oral Administration into rat by using MES screen test after 4 hr; type: functional
Outline: (§4)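 Rats dosed orally, typically at 50 mg/kg first, then mostly 12.5 mg/kg (some compounds at 30 mg/kg), and tested by maximal electroshock. Four rats per compound, scored at 0.25, 0.5, 1, 2 and 4 h as the number of rats protected out of 4.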

Rattus norvegicus [15] = experiment: Compound was tested for anticonvulsant activity after Oral Administration into Rats by using MES screen test after 1h,dose 30 mg/kg; number of rats out of four which were protected; type: functional; outline: as §1
Rattus norvegicus [16] = experiment: Compound was tested for anticonvulsant activity after Oral Administration into Rats by using MES screen test after 4h,dose 30 mg/kg; No activity was demonstarted; type: functional, organism-based; design: dose 30 mg/kg; outline: as §1
Mus musculus [17] = experiment: Anticonvulsant activity after intraperitoneal injection into mice by using scPTZ screen test after 4 hr; type: functional
Rattus norvegicus [18] = experiment: Compound was tested for anticonvulsant activity after Oral Administration into Rats by using MES screen test after 2h,dose 30 mg/kg; No activity was demonstarted; type: functional, organism-based; design: dose 30 mg/kg; outline: as §1
[19] = Partition coefficient (logP); type: physicochemical; conditions: octanol/water
Outline: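 Partition between 1-octanol and buffer at pH 7.4, with solutions prepared in 1-octanol before buffer is added. Quantified by UV, using λmax and ε values measured in 1-octanol.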

Rattus norvegicus [20] = experiment: Compound was tested for anticonvulsant activity after Oral Administration into Rats by using MES screen test after 0.5h,dose 30 mg/kg; No activity was demonstarted; type: functional, organism-based; design: dose 30 mg/kg; outline: as §1
Rattus norvegicus [21] = experiment: Compound was tested for anticonvulsant activity after Oral Administration into Rats by using MES screen test after 1h,dose 30 mg/kg; No activity was demonstarted; type: functional, organism-based; design: dose 30 mg/kg; outline: as §1
Rattus norvegicus [22] = experiment: Compound was tested for anticonvulsant activity after Oral Administration into Rats by using MES screen test after 0.25h,dose 30 mg/kg; No activity was demonstarted; type: functional, organism-based; design: dose 30 mg/kg; outline: as §1
Rattus norvegicus [23] = experiment: Compound was tested for anticonvulsant activity after Oral Administration into Rats by using MES screen test after 1h,dose 12.5 mg/kg; number of rats out of four which were protected; type: functional; outline: as §1
Rattus norvegicus [24] = experiment: Compound was tested for anticonvulsant activity after Oral Administration into Rats by using MES screen test after 0.25h,dose 12.5 mg/kg; No activity was demonstarted; type: functional, organism-based; design: dose 12.5 mg/kg; outline: as §1
Rattus norvegicus [25] = experiment: Compound was tested for anticonvulsant activity after Oral Administration into Rats by using MES screen test after 4h,dose 12.5 mg/kg; number of rats out of four which were protected; type: functional; outline: as §1
Rattus norvegicus [26] = experiment: Anticonvulsant activity after oral administration into rats; type: functional; design: concentration or dose not given beside the values
Rattus norvegicus [27] = experiment: Compound was tested for anticonvulsant activity after Oral Administration into rat by using MES screen test after 1 hr; type: functional; outline: as §4
[28] = Compound was tested for toxicity after oral administration in rat by using neurotoxicity screen test after 0.25-24 hr; type: organism-based; conditions: in vivo
Outline: (§5)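 Rat neurotoxicity after oral dosing, observed at 0.25, 0.5, 1, 2, 4, 6, 8 and 24 h (8 h omitted for one compound).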

[29] = Protection index = TD50/ED50 (MES); type: ADME, organism-based; conditions: rat, in vivo; read-out: PI
Rattus norvegicus [30] = experiment: Compound was tested for anticonvulsant activity after Oral Administration into Rats by using MES screen test after 2h,dose 12.5 mg/kg; number of rats out of four which were protected; type: functional; outline: as §1
Mus musculus [31] = experiment: Compound was tested for anticonvulsant activity after intraperitoneal injection into mice by using MES screen test after 2 hr; type: functional; conditions: ip; outline: as §3
Mus musculus [32] = experiment: Compound was tested for anticonvulsant activity after intraperitoneal injection into mice by using scPTZ screen test after 2 hr; type: functional; conditions: ip; outline: as §3
[33] = Compound was tested for toxicity after oral administration in rat by using neurotoxicity screen test after 4 hr; type: organism-based; conditions: in vivo; outline: as §5
[34] = Compound was tested for toxicity after intraperitoneal injection into mice by using neurotoxicity screen test after 2 hr; type: organism-based; conditions: mouse, in vivo, ip; outline: as §3
Mus musculus [35] = experiment: Anticonvulsant activity after intraperitoneal injection into mice by using scPTZ screen after 0.5 hr; type: functional
Mus musculus [36] = experiment: Compound was tested for anticonvulsant activity after intraperitoneal injection into mice by using MES screen test after 4 hr; type: functional; conditions: ip; outline: as §2
[37] = Compound was tested for toxicity after intraperitoneal injection into mice by using neurotoxicity screen test after 4 hr; type: organism-based; conditions: mouse, in vivo, ip; outline: as §2
Rattus norvegicus [38] = experiment: Compound was tested for anticonvulsant activity after Oral Administration into rat by using MES screen test after 0.5 hr; type: functional; outline: as §4

Structure (SMILES) | Activity (Rattus norvegicus [1]) | Dose (Mus musculus [2]) | Activity (Rattus norvegicus [4]) | Dose (Mus musculus [5]) | Activity (Rattus norvegicus [6]) | Dose (Mus musculus [7]) | Dose (Mus musculus [8]) | Activity (Rattus norvegicus [9]) | selectivity ratio [10] | ED50 (Rattus norvegicus [14]) | Activity (Rattus norvegicus [15]) | Dose (Mus musculus [17]) | further results
C/C(=N/NC(N)=O)c1ccc(Oc2ccccc2)cc1 | 4 | 100 mg/kg | 4 | 30 mg/kg | 4 | 100 mg/kg | 100 mg/kg | 4 | 8.09 | 9.73 mg/kg | 4 | – | selectivity ratio [3]: 1.7; ED50 (Mus musculus [11]): 9.08 mg/kg; ED50 (Mus musculus [12]): 43.3 mg/kg; TD50 at 1 h [13]: 73.5 mg/kg
NNC(=O)N/N=C/c1ccc(Oc2ccc(F)cc2)cc1 | – | – | – | 300 mg/kg | – | 100 mg/kg | 300 mg/kg | – | – | – | – | 300 mg/kg | Activity (Rattus norvegicus [16]): No activity; Activity (Rattus norvegicus [18]): No activity; logP [19]: 2.06; Activity (Rattus norvegicus [20]): No activity; Activity (Rattus norvegicus [21]): No activity; Activity (Rattus norvegicus [22]): No activity
O=CN/N=C/c1ccc(Sc2ccc(F)cc2)cc1 | 1 | – | 1 | 100 mg/kg | – | 100 mg/kg | 300 mg/kg | – | – | – | – | 300 mg/kg | Activity (Rattus norvegicus [18]): No activity; Activity (Rattus norvegicus [20]): No activity; Activity (Rattus norvegicus [21]): No activity
Cc1cccc(Oc2ccc(/C=N/NC(N)=O)cc2)c1 | – | 100 mg/kg | – | 30 mg/kg | – | 100 mg/kg | 300 mg/kg | – | – | – | – | – | Activity (Rattus norvegicus [23]): 4; Activity (Rattus norvegicus [24]): No activity; Activity (Rattus norvegicus [25]): 2; Activity (Rattus norvegicus [26]): 4; ED50 (Rattus norvegicus [27]): 3.07 mg/kg; TD50 [28]: > 500 mg/kg; selectivity ratio [29]: > 163; Activity (Rattus norvegicus [30]): 3
C/C(=N/NC(N)=O)c1ccc(Oc2ccc(Cl)cc2)cc1 | 4 | 300 mg/kg | 3 | 30 mg/kg | 4 | 30 mg/kg | 100 mg/kg | 4 | 8.37 | 2.92 mg/kg | 4 | 30 mg/kg | ED50 (Mus musculus [31]): 9.14 mg/kg; selectivity ratio [3]: 2.23; ED50 (Mus musculus [32]): 34.4 mg/kg; TD50 at 4 h [33]: < 500 mg/kg; TD50 at 2 h [34]: 76.5 mg/kg
CC/C(=N/NC(N)=O)c1ccc(Oc2ccc(Br)cc2)cc1 | – | 300 mg/kg | – | 30 mg/kg | – | 30 mg/kg | 100 mg/kg | – | 7.82 | 4.39 mg/kg | – | – | Activity (Rattus norvegicus [23]): 4; Dose (Mus musculus [35]): 100 mg/kg; ED50 (Mus musculus [36]): 6.71 mg/kg; TD50 at 4 h [37]: 52.5 mg/kg; Activity (Rattus norvegicus [24]): No activity; Activity (Rattus norvegicus [25]): 4; Activity (Rattus norvegicus [26]): 2; Activity (Rattus norvegicus [30]): 4
CC/C(=N/NC(N)=O)c1ccc(Oc2ccccc2)cc1 | – | 100 mg/kg | 1 | 30 mg/kg | 4 | 100 mg/kg | 100 mg/kg | 3 | – | – | 3 | – | Activity (Rattus norvegicus [16]): No activity; ED50 (Rattus norvegicus [38]): 23.1 mg/kg
